A short description of data set [1]: Negative inotropic activity in New Zealand White rabbit isolated atria assessed as reduction of tissue contractility after 15 mins. As to conditions: 0.25 h. More on the design: species or system Oryctolagus cuniculus, Cardiac atrium. In outline: (§1)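 Isolated atria stabilized 90 min, paced by 2-ms pulses via platinum electrodes near SA node at 2.5× threshold voltage (threshold found at 240 pulses/min, mean of three). MDF averaged over three determinations. Drug added cumulatively without washout, reading 15 min after each dose, until MDF fell ~60%. Percent decrease in MDF or peak height plotted against log molar concentration and fitted by linear regression. Log ED40 read graphically. Three tissues per compound, averaged with SD.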

The test system of data set [2] is Heart. The experiment in a line: Antiarrhythmic activity in New Zealand White rabbit isolated atria assessed as reduction of maximum driving frequency after 15 mins. It counts as functional, Oryctolagus cuniculus. Summed up:
as §1

Data set [3] can be described thus: Octanol-phosphate buffer partition coefficient, log P of the compound. It counts as physicochemical. Summed up:
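Compound stock in octanol-saturated buffer, about 0.05 mg/mL. Shaken with octanol 2 h at 37 °C, 200 oscillations/min, then centrifuged 2000 rpm for 4 min. Buffer-phase UV absorbance at λmax near 300 nm measured before and after. P = (Astd − Aext)/(Aext·f), with f the octanol:buffer volume ratio. Run in triplicate.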

Data set [4] can be described thus: Selectivity index, ratio of pED40 for tissue contractility to pED40 for maximum driving response in New Zealand White rabbit isolated atria. The arrangement: species or system Oryctolagus cuniculus, Cardiac atrium. In outline:
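Ratio of ED40 for contractility to ED40 for MDF. Both come from the same cumulative 15-min dosing of paced isolated atria, with three tissues per compound.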

Data set [5] can be described thus: Selectivity index, ratio of pED40 for tissue contractility to pED40 for maximum driving response in New Zealand White rabbit isolated atria in presence of 4X10'-8 M propranolol. More on the design: species or system Oryctolagus cuniculus, Cardiac atrium.
The nature of data set [6]: Negative inotropic activity in New Zealand White rabbit isolated atria assessed as reduction of tissue contractility after 15 mins in presence of 4X10'-8 M propranolol. More on the design: species or system Oryctolagus cuniculus, Cardiac atrium. As to conditions: 0.25 h. In outline:
as §1

In data set [7] the test system is Heart. The experiment in a line: Antiarrhythmic activity in New Zealand White rabbit isolated atria assessed as reduction of maximum driving frequency after 15 mins in presence of 4X10'-8 M propranolol. The class given is functional, Oryctolagus cuniculus. Summed up: as §1

Each structure is given as a SMILES string. Counter-ions that a name gives are not always drawn.

For `C[N+](C)(C)CCCNCC(O)COc1cccc2ccccc12.Cl.[Cl-]` (stereo unspecified), the pED40 worked out at 3.06 in data set [1] and 3.08 in data set [2]. The log partition coefficient (logP) in data set [3] is -1.89. Also, the “Selectivity Index” value in data set [4] was determined as 1.1.
`CC(C)NCC(O)COc1ccc(Cl)c2ccccc12` (stereo unspecified): the pED40 in data set [1] worked out at 5.26; in data set [2], 5.2. The logP in data set [3] amounted to 2. The “Selectivity Index” value in data set [4] was 0.9.
As to `CC(C)NCC(O)COc1cccc2ccccc12` (stereo unspecified) [PROPRANOLOL], the pED40 in data set [1] amounted to 5.21; in data set [2], 5.43.
As for `CC(C)NCC(O)COc1ccc(S(N)(=O)=O)c2ccccc12.Cl` (stereo unspecified), the pED40 in data set [1] was determined as 3.35; in data set [2], 3.58. This compound also had a logP in data set [3] of -0.51. Further, the “Selectivity Index” value in data set [4] is listed as 1.7.
The matching figures for `CCCCNCC(O)COc1cccc2ccccc12` (stereo unspecified): 5.38, 5.64, 2.08 and 1.8.
The matching figures for `CC(C)NCC(O)COc1ccc(O)c2ccccc12` (stereo unspecified) [4-HYDROXYPROPRANOLOL SULFATE]: 4.39, 4.6, 0.39 and 1.8.
`Cl.NC(=O)CCCNCC(O)COc1cccc2ccccc12` (stereo unspecified): the “Selectivity Index” value in data set [5] is 1.4. The pED40 in data set [6] turned out to be 4.79; in data set [7], 4.89. Further, in data set [3], the lipophilicity (logP) came out at 0.31.
For `Br.CC(C)NCC(O)COc1c(Br)cc(Br)c2ccccc12` (stereo unspecified), the pED40 was determined as 5.53 in data set [1] and 5.1 in data set [2]. This compound registered a logP in data set [3] of 2.71. For the same compound, the “Selectivity Index” value in data set [4] came out at 0.4.
The corresponding values for `CC(C)NCC(O)COc1ccc(N)c2ccccc12.Cl` (stereo unspecified) are 4.92, 5.02, -0.27 and 1.6.
The corresponding values for `Cl.O=C(O)CCCNCC(O)COc1cccc2ccccc12` (stereo unspecified) are 3.02, 3.41, 0.21 and 2.
For `COCCCNCC(O)COc1cccc2ccccc12` (stereo unspecified), the pED40 in data set [1] is given as 5.4; in data set [2], 5.45. This compound came in with a lipophilicity (logP) in data set [3] of 1.28. Besides, in data set [4], the “Selectivity Index” value is recorded as 1.5.
As to `Cl.NCCCNCC(O)COc1cccc2ccccc12` (stereo unspecified), the pED40 in data set [1] is 4.47; in data set [2] it was 4.5. This compound displayed a lipophilicity (logP) in data set [3] of -0.19. Besides, the “Selectivity Index” value in data set [4] came to 1.

Broadly, the logP is the decadic logarithm of the partition coefficient of the neutral form, usually between octanol and water. Higher therefore signals a more lipophilic compound.

The record behind these values is ChEMBL document CHEMBL3243947 (J Med Chem, 1979).
